APJ ag: agonists of human APJ apelin receptor | P35414 | CHO-K1 APJ PathHunter beta-arrestin, luminescence; 0% DMSO wells, 100% apelin | activation, % at 20 µM | 330,000 compounds, 0.11% hits;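 active = activation more than six SD over the plate average, tested at 20 µM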;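 note: 0% = DMSO alone and 100% = apelin-13 at 10 nM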
Target sequence (P35414 whole entry, looked up): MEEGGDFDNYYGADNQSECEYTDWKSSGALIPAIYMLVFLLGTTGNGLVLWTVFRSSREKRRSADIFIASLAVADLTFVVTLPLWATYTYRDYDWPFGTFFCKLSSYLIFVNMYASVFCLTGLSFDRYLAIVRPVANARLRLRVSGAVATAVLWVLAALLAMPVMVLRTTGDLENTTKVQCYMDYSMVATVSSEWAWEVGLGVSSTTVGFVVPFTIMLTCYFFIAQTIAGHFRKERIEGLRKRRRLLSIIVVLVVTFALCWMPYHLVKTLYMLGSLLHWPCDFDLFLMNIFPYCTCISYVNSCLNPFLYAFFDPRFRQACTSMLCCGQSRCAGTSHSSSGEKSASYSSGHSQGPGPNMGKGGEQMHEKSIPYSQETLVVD
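Incubation: overnight seeding, 90 min compound at 25 °C, 1 h detection; test system: PathHunter CHO-K1 APJ (AGTRL-1) beta-arrestin reporter cells; amount: 1000 cells/well; doses: one dose, 20 µM compound, 1% DMSO; measured by: beta-gal luminescence; measure: agonist-driven arrestin binding to APJ; benchmarks: negative DMSO alone, positive Apelin-13 at 10 nM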
CCR6 antag: antagonists of human CCR6 receptor; P51684; CHO-K1 CCR6 PathHunter beta-arrestin, luminescence, CCL20-stimulated; inhibition, % at 20 µM; 340,000 compounds, 0.49% hits;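 active = compounds whose inhibition of the agonist-driven luminescence signal at 20 µM reaches about 50%, limit read from the data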;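 note: cells stimulated with CCL20 at 14 nM final; plate controls were DMSO with CCL20 for no effect and DMSO without agonist for full effect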
hiPSC survival: enhancers of human iPSC single-cell survival | survival enhancement, % at 20 µM | hiPSC single-cell survival, ATPlite luminescence; 100% = ROCK inhibitor wells, 0% = DMSO | AID 602274 | 360,000 compounds, 0.044% hits; in the data active = survival enhancement above about 18%;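 note: cells exposed to compounds for 16 hours before the ATP read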
APJ antagonist: antagonists of human APJ apelin receptor; P35414; CHO-K1 APJ beta-arrestin complementation, luminescence; inhibition, % at 20 µM; 330,000 compounds, 0.32% hits; AID 2521;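 active = inhibition above about 40% at 20 µM, limit read from the data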;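 note: cells challenged with 10 nM apelin-13 agonist together with compound; plate controls were apelin-13 plus DMSO wells for no effect and DMSO wells lacking apelin-13 for full effect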
EBI2 block: EBI2 (human) antagonism; P32249; EBI2 beta-arrestin recruitment, luminescence, 7a,25-OHC stimulated; inhibition, % at 5 µM; 360,000 compounds, 0.81% hits; in the data active = inhibition above about 38%;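 note: enzyme fragment complementation signal reports receptor beta-arrestin coupling in cells; 0% = agonist plus DMSO wells and 100% = wells without agonist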
CXCR6 inh: inhibitors of human CXCR6 receptor; inhibition, % at 20 µM; 360,000 compounds, 0.36% hits; O00574; CHO-K1 PathHunter CXCR6 beta-arrestin, luminescence; in the data active = inhibition above about 34%, passing the limit was not always enough;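 note: antagonist mode with CXCL16 agonist at 10 nM final; 0% = 10 nM CXCL16 with DMSO and 100% = unstimulated wells without agonist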
EBI2 conf: EBI2 (human) antagonism, single concentration confirmation. shares compounds with EBI2 block. EBI2 beta-arrestin luminescence, 7a,25-OHC antagonism. inhibition, % at 5 µM. 2,400 compounds, 29% hits. AID 651997;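 active = inhibition of at least 50%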
EBI2 ag: counter-screen for EBI2 antagonists: EBI2 agonist activity | shares compounds with EBI2 block | EBI2-expressing cells, agonist mode, luminescence, 60 min; 0% vehicle, 100% 7α,25-dihydroxycholesterol control | activation, % at 5 µM | 2,400 tested, under 10 active | AID 652000;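 active = activation of at least 50%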
bGal counter: counter-screen for EBI2 antagonists: E. coli beta-galactosidase inhibition. shares compounds with EBI2 block. purified beta-galactosidase, luminescent Galacton Star, 15 min. inhibition, % at 5 µM. 2,400 compounds, 1% hits;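 active = replicate-average signal at least 3 plate SD below neutral wells, shown as high inhibition, flagging enzyme-inhibiting false positives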;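 note: 0% = DMSO wells with enzyme and 100% = wells lacking enzyme; higher means stronger loss of beta-gal luminescence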
* hit, by the source's call; . = not tested or not shown. The list is not random: actives were taken first. Their share in the collection is about 1.5%.

SMILES	APJ ag	CCR6 antag	hiPSC survival	APJ antagonist	EBI2 block	CXCR6 inh	EBI2 conf	EBI2 ag	bGal counter
CSc1ccc(CNC(=O)C2CCC(=O)N(CCc3ccc(Cl)cc3)C2)cc1 (stereo not drawn)	.	.	-1	.	50*	1	21	-1	-18
O=C(/C=C/c1ccccc1Cl)N1CCN(c2ncccn2)CC1	1	15	0	-5	60*	1	39	-1	-20
COc1ccccc1NS(=O)(=O)c1ccc(C(=O)NCCCN2CCOCC2)cc1	3	-5	0	-2	-8	5	.	.	.
COc1ccc2cc(C#CC3=CC(=O)C[C@H](c4ccc(F)cc4)C3)ccc2c1	.	.	0	.	-2	-6	.	.	.
Cc1cc(C)c(S(=O)(=O)/N=C2\C=C(Nc3ccc(C(=O)O)cc3)C(=O)c3ccccc32)c(C)c1	-4	.	-1	-8	9	29	.	.	.
O=C(Nc1ccc2c(c1)OCCO2)C(CCc1ccccc1)N1CCN(C/C=C/c2ccccc2)CC1 (stereo not drawn)	.	.	-3	.	44*	4	19	-1	-7
Cc1ccccc1OCCC(=O)OCC(=O)NC1CCS(=O)(=O)C1 (stereo not drawn)	-4	4	0	0	-4	2	.	.	.
O=C1OC(c2cccs2)=N/C1=C\c1ccc(-c2cccc(Cl)c2)o1	-3	13	3	7	12	0	.	.	.
CCN(CC(=O)Nc1cc(S(=O)(=O)N2CCCCC2)ccc1C)Cc1ccccc1	1	10	0	16	1	-1	.	.	.
CC1=C(C(=O)N2CCCCCC2)CC(CC(=O)NCCc2ccccn2)C(=O)N1CCC1=CCCCC1 (stereo not drawn)	.	.	-1	.	7	10	.	.	.
CCOc1ccc(CCN2C(=S)N([C@@H](CC(C)C)CN3CCCC3CN3C(=S)NC[C@@H]3CC(C)C)C[C@@H]2Cc2ccc(O)cc2)cc1 (stereo partly drawn)	.	13	-4	.	27	1	.	.	.
Cc1ccc(/C=C/C(=O)NC(=S)N2CCN(C)CC2)cc1	-1	-1	-2	4	55*	3	49	0	-14
CC1=C(C(=O)OCC2CCCO2)C(c2cccc(C(F)(F)F)c2)C2=C(CC(c3ccco3)CC2=O)N1 (stereo not drawn)	-4	8	-1	-5	53*	7	30	0	5
CCN(CC)C(=O)CSc1nc2c(sc(=S)n2-c2ccccc2)c(=O)n1Cc1ccco1	-3	27	2	5	57*	14	37	0	8

From PubChem
